Measured values as given in ChEMBL document CHEMBL1133661, “Synthesis and in vitro anti-mycobacterium activity of N-alkyl-1, 2-dihydro-2-thioxo-3-pyridinecarbothioamides. Preliminary toxicity and pharmacokinetic evaluation” (J Med Chem, 2000).
Values after ≈ are worked out from the molar mass of the structure shown.

Assays:
[1] = system: Mycobacterium tuberculosis; experiment: In Vitro antimicrobial activity against the Mycobacterium tuberculosis (MT) Wild type strain MT-1; assay type: functional
In short: (§1)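 MIC by radiometric broth dilution (BACTEC 460-TB) in 7H12 liquid medium containing 14C-palmitic acid. Growth read as 14CO2 release, recorded as growth index (0–999). Compounds stocked in DMSO; working solutions at 40-fold final concentration made in sterile distilled water. Ethambutol reference. MIC expressed in µg/mL.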

[2] = system: Mycobacterium tuberculosis; experiment: In Vitro antimicrobial activity against the Mycobacterium tuberculosis (MT) Wild type strain MT-2; assay type: functional; in short: as §1
Mycobacterium avium [3] = experiment: In Vitro antimicrobial activity against the Mycobacterium avium complex (MAC) Wild type strain ISS 486; assay type: functional; in short: as §1
Mycobacterium avium [4] = experiment: In Vitro antimicrobial activity against the Mycobacterium avium complex (MAC) strain ATCC 15769; assay type: functional; in short: as §1
[5] = system: Mycobacterium tuberculosis; experiment: In Vitro antimicrobial activity against the Mycobacterium tuberculosis (MT) strain H-37-Rv ATCC; assay type: functional; in short: as §1
Mycobacterium avium [6] = experiment: In Vitro antimicrobial activity against the Mycobacterium avium complex (MAC) Wild type strain AN2; assay type: functional; in short: as §1
Mycobacterium avium [7] = experiment: In Vitro antimicrobial activity against the Mycobacterium avium complex (MAC) Wild type strain AN1; assay type: functional; in short: as §1
Mycobacterium avium [8] = experiment: In Vitro antimicrobial activity against the Mycobacterium avium complex (MAC) Wild type strain AN3; assay type: functional; in short: as §1
Mycobacterium avium [9] = experiment: In Vitro antimicrobial activity against Mycobacterium avium complex (MAC) strain ATCC 15769; assay type: functional; in short: as §1
[10] = Area under curve (AUC) value of the compound; assay type: ADME
In short: (§2)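 Male Wistar rats (250-300 g), single 20 mg/kg i.v. dose in poly(ethylene glycol) 400, given through a permanent jugular-vein cannula that also served for blood sampling. Plasma levels measured by GC-MS (electron impact 70 eV; ions 233, 181, 168, 137, 104 monitored). Parameters derived by noncompartmental analysis.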

[11] = Mean residence time (MRT) in rats after intravenous administration; assay type: ADME, organism-based; conditions: rat, in vivo; in short: as §2
[12] = Elimination half life value after intravenous administration in rats; assay type: ADME, organism-based; conditions: rat, in vivo; in short: as §2
[13] = Clearance (CL) value in rats after intravenous administration.; assay type: ADME, organism-based; conditions: rat, in vivo, read-out: CI; in short: as §2
[14] = Volume of distribution in rats after intravenous administration; assay type: ADME, organism-based; conditions: rat, in vivo, read-out: Vss; in short: as §2
[15] = Mean residence time (MRT) in rats after intravenous administration.; assay type: ADME, organism-based; conditions: rat, in vivo; in short: as §2

CCCCCCCCCCCCCCCC/N=C(\S)c1cccnc1S
MIC [1]: 16 µg/mL (≈ 40.5 µM) | MIC [2]: 32 µg/mL (≈ 81.1 µM) | MIC (Mycobacterium avium [3]): 8 µg/mL (≈ 20.3 µM) | MIC (Mycobacterium avium [4]): 8 µg/mL (≈ 20.3 µM) | MIC [5]: 16 µg/mL (≈ 40.5 µM) | MIC (Mycobacterium avium [6]): 8 µg/mL (≈ 20.3 µM) | MIC (Mycobacterium avium [7]): 8 µg/mL (≈ 20.3 µM) | MIC (Mycobacterium avium [8]): 8 µg/mL (≈ 20.3 µM)

OCC/N=C(\S)c1cccnc1S
MIC [1]: 4 µg/mL (≈ 18.7 µM) | MIC [2]: 8 µg/mL (≈ 37.3 µM) | MIC (Mycobacterium avium [3]): 8 µg/mL (≈ 37.3 µM) | MIC (Mycobacterium avium [4]): 8 µg/mL (≈ 37.3 µM) | MIC [5]: 2 µg/mL (≈ 9.33 µM) | MIC (Mycobacterium avium [6]): 8 µg/mL (≈ 37.3 µM) | MIC (Mycobacterium avium [7]): 4 µg/mL (≈ 18.7 µM) | MIC (Mycobacterium avium [8]): 4 µg/mL (≈ 18.7 µM)

CCCCCCCC/N=C(\S)c1cccnc1S
MIC [1]: 4 µg/mL (≈ 14.2 µM) | MIC [2]: 4 µg/mL (≈ 14.2 µM) | MIC (Mycobacterium avium [3]): 8 µg/mL (≈ 28.3 µM) | MIC (Mycobacterium avium [4]): 4 µg/mL (≈ 14.2 µM) | MIC [5]: 1 µg/mL (≈ 3.54 µM) | MIC (Mycobacterium avium [6]): 4 µg/mL (≈ 14.2 µM) | MIC (Mycobacterium avium [7]): 8 µg/mL (≈ 28.3 µM) | MIC (Mycobacterium avium [8]): 4 µg/mL (≈ 14.2 µM)

C/N=C(\S)c1cccnc1S
MIC [1]: 1 µg/mL (≈ 5.43 µM) | MIC [2]: 1 µg/mL (≈ 5.43 µM) | MIC (Mycobacterium avium [3]): 4 µg/mL (≈ 21.7 µM) | MIC (Mycobacterium avium [4]): 4 µg/mL (≈ 21.7 µM) | MIC [5]: 2 µg/mL (≈ 10.9 µM) | MIC (Mycobacterium avium [6]): 4 µg/mL (≈ 21.7 µM) | MIC (Mycobacterium avium [7]): 8 µg/mL (≈ 43.4 µM) | MIC (Mycobacterium avium [8]): 4 µg/mL (≈ 21.7 µM)

S/C(=N\C1CCCCC1)c1cccnc1S
MIC [1]: 4 µg/mL (≈ 15.8 µM) | MIC [2]: 1 µg/mL (≈ 3.96 µM) | MIC (Mycobacterium avium [3]): 4 µg/mL (≈ 15.8 µM) | MIC (Mycobacterium avium [4]): 4 µg/mL (≈ 15.8 µM) | MIC [5]: 0.5 µg/mL (≈ 1.98 µM) | MIC (Mycobacterium avium [6]): 4 µg/mL (≈ 15.8 µM) | MIC (Mycobacterium avium [7]): 4 µg/mL (≈ 15.8 µM) | MIC (Mycobacterium avium [8]): 4 µg/mL (≈ 15.8 µM)

CCCCCC/N=c1\ssc2ncccc12.CCCCCCn1sc2ncccc2c1=S
MIC [1]: 8 µg/mL | MIC [2]: 8 µg/mL | MIC (Mycobacterium avium [4]): 8 µg/mL | MIC [5]: 4 µg/mL

CCCCCCCCCCCCCCCCCC/N=C(\S)c1cccnc1S
MIC [1]: 64 µg/mL (≈ 151 µM) | MIC [2]: 64 µg/mL (≈ 151 µM) | MIC (Mycobacterium avium [3]): 32 µg/mL (≈ 75.7 µM) | MIC (Mycobacterium avium [4]): 64 µg/mL (≈ 151 µM) | MIC [5]: 32 µg/mL (≈ 75.7 µM) | MIC (Mycobacterium avium [6]): 32 µg/mL (≈ 75.7 µM) | MIC (Mycobacterium avium [7]): 32 µg/mL (≈ 75.7 µM) | MIC (Mycobacterium avium [8]): 32 µg/mL (≈ 75.7 µM)

S=c1ssc2ncccc12
MIC (Mycobacterium avium [9]): 8 µg/mL (≈ 43.2 µM)

CCCCCCC/N=C(\S)c1cccnc1S
MIC [1]: 2 µg/mL (≈ 7.45 µM) | AUC [10]: 8250 ng·h/mL | MIC [2]: 2 µg/mL (≈ 7.45 µM) | MIC (Mycobacterium avium [3]): 4 µg/mL (≈ 14.9 µM) | MIC (Mycobacterium avium [4]): 2 µg/mL (≈ 7.45 µM) | MIC [5]: 0.5 µg/mL (≈ 1.86 µM) | MRT [11]: 28.9 min | MIC (Mycobacterium avium [6]): 4 µg/mL (≈ 14.9 µM) | half-life [12]: 28 min | MIC (Mycobacterium avium [7]): 4 µg/mL (≈ 14.9 µM) | clearance [13]: 50 mL/min | Vd [14]: 1.28 L | MIC (Mycobacterium avium [8]): 4 µg/mL (≈ 14.9 µM)

CCCCCCCCC/N=C(\S)c1cccnc1S
MIC [1]: 16 µg/mL (≈ 54 µM) | MIC [2]: 16 µg/mL (≈ 54 µM) | MIC (Mycobacterium avium [3]): 8 µg/mL (≈ 27 µM) | MIC (Mycobacterium avium [4]): 8 µg/mL (≈ 27 µM) | MIC [5]: 4 µg/mL (≈ 13.5 µM) | MIC (Mycobacterium avium [6]): 8 µg/mL (≈ 27 µM) | MIC (Mycobacterium avium [7]): 8 µg/mL (≈ 27 µM) | MIC (Mycobacterium avium [8]): 8 µg/mL (≈ 27 µM)

CC/N=C(\S)c1cccnc1S
MIC [1]: 1 µg/mL (≈ 5.04 µM) | AUC [10]: 18500 ng·h/mL | MIC [2]: 1 µg/mL (≈ 5.04 µM) | MIC (Mycobacterium avium [3]): 4 µg/mL (≈ 20.2 µM) | MIC (Mycobacterium avium [4]): 4 µg/mL (≈ 20.2 µM) | MIC [5]: 0.5 µg/mL (≈ 2.52 µM) | MRT [15]: 47.6 min | MIC (Mycobacterium avium [6]): 8 µg/mL (≈ 40.3 µM) | half-life [12]: 37.2 min | MIC (Mycobacterium avium [7]): 4 µg/mL (≈ 20.2 µM) | clearance [13]: 20 mL/min | Vd [14]: 0.93 L | MIC (Mycobacterium avium [8]): 8 µg/mL (≈ 40.3 µM)

CCCCCCn1sc2ncccc2c1=O
MIC [1]: 8 µg/mL (≈ 33.8 µM) | MIC [2]: 8 µg/mL (≈ 33.8 µM) | MIC (Mycobacterium avium [4]): 16 µg/mL (≈ 67.7 µM) | MIC [5]: 16 µg/mL (≈ 67.7 µM)

O=c1ssc2ncccc12
MIC [1]: 8 µg/mL (≈ 47.3 µM) | MIC [2]: 8 µg/mL (≈ 47.3 µM) | MIC (Mycobacterium avium [4]): 2 µg/mL (≈ 11.8 µM) | MIC [5]: 4 µg/mL (≈ 23.6 µM)

CC[C@@H](CO)NCCN[C@@H](CC)CO [ETHAMBUTOL]
MIC [1]: < 2 µg/mL | MIC [2]: < 2 µg/mL | MIC (Mycobacterium avium [3]): 2 µg/mL (≈ 9.79 µM) | MIC [5]: < 2 µg/mL | MIC (Mycobacterium avium [6]): 0.5 µg/mL (≈ 2.45 µM) | MIC (Mycobacterium avium [7]): 1 µg/mL (≈ 4.89 µM) | MIC (Mycobacterium avium [8]): 2 µg/mL (≈ 9.79 µM)

CCCCCC/N=C(\S)c1cccnc1S
MIC [1]: 1 µg/mL (≈ 3.93 µM) | MIC [2]: 2 µg/mL (≈ 7.86 µM) | MIC (Mycobacterium avium [3]): 0.5 µg/mL (≈ 1.97 µM) | MIC (Mycobacterium avium [4]): 1 µg/mL (≈ 3.93 µM) | MIC [5]: 1 µg/mL (≈ 3.93 µM) | MIC (Mycobacterium avium [6]): 1 µg/mL (≈ 3.93 µM) | MIC (Mycobacterium avium [7]): 1 µg/mL (≈ 3.93 µM) | MIC (Mycobacterium avium [8]): 1 µg/mL (≈ 3.93 µM)

CCCCCCNC(=O)c1cccnc1S
MIC [1]: 8 µg/mL (≈ 33.6 µM) | MIC [2]: 16 µg/mL (≈ 67.1 µM) | MIC (Mycobacterium avium [4]): 8 µg/mL (≈ 33.6 µM) | MIC [5]: 8 µg/mL (≈ 33.6 µM)

CCCCC/N=C(\S)c1cccnc1S
MIC [1]: 4 µg/mL (≈ 16.6 µM) | MIC [2]: 4 µg/mL (≈ 16.6 µM) | MIC (Mycobacterium avium [3]): 1 µg/mL (≈ 4.16 µM) | MIC (Mycobacterium avium [4]): 1 µg/mL (≈ 4.16 µM) | MIC [5]: 2 µg/mL (≈ 8.32 µM) | MIC (Mycobacterium avium [6]): 2 µg/mL (≈ 8.32 µM) | MIC (Mycobacterium avium [7]): 1 µg/mL (≈ 4.16 µM) | MIC (Mycobacterium avium [8]): 1 µg/mL (≈ 4.16 µM)

CCCCCCCCCC/N=C(\S)c1cccnc1S
MIC [1]: 64 µg/mL (≈ 206 µM) | MIC [2]: 64 µg/mL (≈ 206 µM) | MIC (Mycobacterium avium [3]): 32 µg/mL (≈ 103 µM) | MIC (Mycobacterium avium [4]): 16 µg/mL (≈ 51.5 µM) | MIC [5]: 16 µg/mL (≈ 51.5 µM) | MIC (Mycobacterium avium [6]): 32 µg/mL (≈ 103 µM) | MIC (Mycobacterium avium [7]): 32 µg/mL (≈ 103 µM) | MIC (Mycobacterium avium [8]): 32 µg/mL (≈ 103 µM)

CCCC/N=C(\S)c1cccnc1S
MIC [1]: 4 µg/mL (≈ 17.7 µM) | MIC [2]: 4 µg/mL (≈ 17.7 µM) | MIC (Mycobacterium avium [3]): 2 µg/mL (≈ 8.84 µM) | MIC (Mycobacterium avium [4]): 1 µg/mL (≈ 4.42 µM) | MIC [5]: 4 µg/mL (≈ 17.7 µM) | MIC (Mycobacterium avium [6]): 4 µg/mL (≈ 17.7 µM) | MIC (Mycobacterium avium [7]): 4 µg/mL (≈ 17.7 µM) | MIC (Mycobacterium avium [8]): 4 µg/mL (≈ 17.7 µM)

CCC/N=C(\S)c1cccnc1S
MIC [1]: 4 µg/mL (≈ 18.8 µM) | MIC [2]: 4 µg/mL (≈ 18.8 µM) | MIC (Mycobacterium avium [3]): 1 µg/mL (≈ 4.71 µM) | MIC (Mycobacterium avium [4]): 2 µg/mL (≈ 9.42 µM) | MIC [5]: 2 µg/mL (≈ 9.42 µM) | MIC (Mycobacterium avium [6]): 4 µg/mL (≈ 18.8 µM) | MIC (Mycobacterium avium [7]): 2 µg/mL (≈ 9.42 µM) | MIC (Mycobacterium avium [8]): 2 µg/mL (≈ 9.42 µM)
